TbMetRS inhib – Trypanosoma brucei MetRS inhibition; inhibition, % at 11.9 µM; hit rate 0.4% among 360,000; purified T. brucei MetRS, ATP depletion, Kinase-Glo luminescence;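 active = inhibition above a per-plate cutoff of the control wells' mean inhibition plus 3 SD, cut at about 5.5% in these data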
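System: purified T. brucei MetRS enzyme / Detection: Kinase-Glo luciferase luminescence reporting remaining unconsumed ATP / Medium: HEPES buffer with MgCl2, KCl, DTT, spermine, BSA, pyrophosphatase / Replication: singlicate, one well per compound / Evaluation: percent inhibition relative to median high and low control wells / Schedule: 2 h aminoacylation at 25 °C after 15 min preincubation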
V-ATPase pHluor – regulators of yeast V-ATPase proton transport. AID 504577. S. cerevisiae, pHLuorin cytosolic pH fluorescence. hit rate 0.37% among 350,000. response, % at 10 µM; in the data active = response mostly above about 7.3%, no sharp cut-off; inactive = mostly below about 5.4%; also: actives read high
UPR CHOP act – apoptotic UPR (CHOP) activation; activation, % at 10 µM; hit rate 0.34% among 330,000; AID 449763; CHO-CHOP luciferase reporter, luminescence; percent of tunicamycin response over DMSO baseline;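 active = at 10 µM dose, activation of 40% or more, normalized to positive control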
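Dosing – one dose, 10 µM in 0.5% DMSO · System – CHO-CHOP cells, stable luciferase reporter of PERK-eIF2a-CHOP signalling · Input – 500 cells/well · Control set – tunicamycin 10 µg/mL final as positive, DMSO-only wells as negative · Timing – 6 h compound treatment, 37 °C · Measure – % activation vs tunicamycin · Technique – luminescence read with Steady-Glo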
CHOP inhibitor – CHOP inhibition in unfolded protein response. CHO-K1 CHOP-promoter luciferase, tunicamycin-induced, 15-18 h. inhibition, % at 10 µM. hit rate 3.8% among 220,000;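 active = compounds that reduced the stress-induced luciferase reporter signal by more than about 70% of percent inhibition, limit read from the data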
XBP1 UPR activ – adaptive UPR (XBP1) activation; hit rate 0.33% among 330,000; activation, % at 20 µM; CHO-XBP1 luciferase reporter, IRE1-XBP1 UPR activation, luminescence; percent of tunicamycin response, DMSO as zero;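 active = versus positive control, 20 µM dose yields 30% or more activation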
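Test system: CHO-XBP1 luciferase reporter cells | Buffer or medium: Serum-containing F12 medium, 10% FBS | Schedule: 6 h compound exposure at 37 °C, 5% CO2 | Detection: Steady-Glo luciferase glow luminescence, 10 min after reagent addition | Read-out basis: Activation, % of tunicamycin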
Numbers stand for hits. The sample as a whole holds a higher share of hits than the screen did.

What do the screens show for `CCCC1Cc2c(sc(NC(=S)NC(=O)c3ccccc3)c2C#N)CO1` (stereo not drawn)?
UPR CHOP act: inactive; CHOP inhibitor: 86; XBP1 UPR activ: inactive

Results for CCNC(=O)C1(C)CCCN(C(=O)c2cc3ccccc3s2)C1 (stereo not drawn) ?
TbMetRS inhib: inactive

What do the screens show for `O=C(c1cccs1)N1C[C@H](n2cc(C3CC3)nn2)[C@@H](O)C[C@@H]1c1ccc(Cl)cc1`?
TbMetRS inhib: inactive; V-ATPase pHluor: inactive

Results for O=C(COC(=O)c1cccnc1Cl)Nc1ccc(N2CCOCC2)cc1 ?
TbMetRS inhib: inactive

Results for COc1ccc(CN2CCC[C@]3(N[C@H](c4ccccc4)[C@@H]4C(=O)N(C)C(=O)[C@@H]43)C2=O)cc1 ?
TbMetRS inhib: inactive; V-ATPase pHluor: inactive

What do the screens show for `Clc1ccc(Cn2ncc3c(NCc4ccccc4)ncnc32)c(Cl)c1`?
UPR CHOP act: inactive; CHOP inhibitor: 81; XBP1 UPR activ: inactive

Results for CCCCNCCS(=O)(=O)NCc1ccc(OC)cc1 ?
TbMetRS inhib: inactive; V-ATPase pHluor: inactive

What do the screens show for `Cc1cccc(Nc2nc(N)c([N+](=O)[O-])c(N3CCCC(C)C3)n2)c1` (stereo not drawn)?
TbMetRS inhib: inactive; V-ATPase pHluor: inactive; UPR CHOP act: inactive; CHOP inhibitor: 102.8; XBP1 UPR activ: inactive

How did C=CCNC(=S)NNC(=O)c1ccccc1 do in these assays?
TbMetRS inhib: inactive; V-ATPase pHluor: inactive; UPR CHOP act: inactive; CHOP inhibitor: inactive; XBP1 UPR activ: inactive

What do the screens show for `CCCCCCC(=O)NNC(=O)c1c(O)c2ccccc2n(CC)c1=O`?
TbMetRS inhib: inactive; V-ATPase pHluor: inactive; UPR CHOP act: inactive; CHOP inhibitor: 93; XBP1 UPR activ: inactive

Results for COc1ccc(CNc2nc3ccccc3n2C)c(O)c1 ?
TbMetRS inhib: inactive; V-ATPase pHluor: inactive; UPR CHOP act: inactive; CHOP inhibitor: inactive; XBP1 UPR activ: inactive

How did CSCCC(NC(=O)c1ccc(Cl)cc1Cl)C(=O)NCC(c1cccs1)N(C)C (stereo not drawn) do in these assays?
TbMetRS inhib: inactive; V-ATPase pHluor: inactive

What do the screens show for `COc1cc(CN2CCN(c3cccc(C)c3C)CC2)cc(Br)c1O`?
TbMetRS inhib: inactive; V-ATPase pHluor: inactive; UPR CHOP act: inactive; CHOP inhibitor: 91; XBP1 UPR activ: inactive

What do the screens show for `COCCCNc1ncnc2c1[nH]c1ccccc12`?
CHOP inhibitor: inactive

What do the screens show for `COc1ccc(N2CCN(C(=O)C(=O)c3cc(OC)c4ccccc4c3)CC2)cc1`?
TbMetRS inhib: inactive

What do the screens show for `COc1ccc(NC(=O)N(C)C[C@@H]2OCc3cnnn3CCCC(=O)N([C@@H](C)CO)C[C@H]2C)c(OC)c1`?
TbMetRS inhib: inactive; V-ATPase pHluor: inactive

What do the screens show for `FC(F)Sc1ccc(NC(=S)NC2CCCCC2)cc1`?
TbMetRS inhib: inactive; V-ATPase pHluor: inactive; UPR CHOP act: inactive; CHOP inhibitor: 95; XBP1 UPR activ: inactive

Results for CCOC(=O)[C@]12CCC=C1N(Cc1cccc3ccccc13)C(=O)[C@H](CC(=O)NCC1CCCCC1)C2 ?
TbMetRS inhib: inactive

Results for Cc1nc(NC(=O)C(C)Oc2cccc(Cl)c2)sc1C(=O)N(C)C (stereo not drawn) ?
TbMetRS inhib: inactive; V-ATPase pHluor: inactive; UPR CHOP act: inactive; CHOP inhibitor: inactive; XBP1 UPR activ: inactive

How did CCc1ccn2cc(-c3cc(-c4ccccc4)no3)nc2c1 do in these assays?
TbMetRS inhib: inactive; V-ATPase pHluor: inactive; UPR CHOP act: inactive; CHOP inhibitor: 77; XBP1 UPR activ: inactive

How did Oc1[nH]c2ccccc2c1N=Nc1ccccc1F do in these assays?
TbMetRS inhib: inactive; V-ATPase pHluor: inactive; UPR CHOP act: inactive; CHOP inhibitor: 91; XBP1 UPR activ: inactive

What do the screens show for `O=c1n(Cc2ccccc2F)c2ccccc2n1Cc1ccccc1F`?
TbMetRS inhib: inactive; V-ATPase pHluor: inactive; UPR CHOP act: inactive; CHOP inhibitor: 74; XBP1 UPR activ: inactive

What do the screens show for `Cc1ccc(Nc2nc(N/N=C/c3c[nH]c4ccccc34)nc(N3CCOCC3)n2)cc1`?
TbMetRS inhib: inactive; V-ATPase pHluor: inactive; UPR CHOP act: inactive; CHOP inhibitor: 95; XBP1 UPR activ: inactive

How did Cc1nn(Cc2ccccc2Cl)c2sc(C(=O)Nc3nccs3)cc12 do in these assays?
TbMetRS inhib: inactive; V-ATPase pHluor: inactive; UPR CHOP act: inactive; CHOP inhibitor: 84; XBP1 UPR activ: inactive

Results for CCCNc1nc2c(c(=O)n(C)c(=O)n2C)n1CCc1ccccc1 ?
TbMetRS inhib: inactive; V-ATPase pHluor: inactive; UPR CHOP act: inactive; CHOP inhibitor: inactive; XBP1 UPR activ: inactive

Results for CSc1nc2cc3c(cc2n1C(=O)c1ccc(C)cc1)OCCO3 ?
TbMetRS inhib: inactive; V-ATPase pHluor: inactive; UPR CHOP act: inactive; CHOP inhibitor: 90; XBP1 UPR activ: inactive

Results for Clc1ccc(C#Cc2cccnc2)cc1 ?
TbMetRS inhib: inactive; V-ATPase pHluor: inactive; UPR CHOP act: inactive; XBP1 UPR activ: inactive

How did CCOC(=O)CNc1nnc(SCC(=O)OCC)[nH]c1=O do in these assays?
TbMetRS inhib: inactive; V-ATPase pHluor: inactive; UPR CHOP act: inactive; CHOP inhibitor: inactive; XBP1 UPR activ: inactive

How did C[C@H]1CC[C@H]2C(=O)N3[C@H](c4cccc(N5CCCC5=O)c4)[C@@H](C)CC[C@H]3C(=O)N2[C@@H]1c1cccc(N2CCCC2=O)c1 do in these assays?
UPR CHOP act: inactive; CHOP inhibitor: inactive; XBP1 UPR activ: inactive

What do the screens show for `CCN(CC)CCNCc1ccc(-c2ccc(Cl)cc2)o1`?
TbMetRS inhib: inactive; V-ATPase pHluor: inactive; UPR CHOP act: inactive; CHOP inhibitor: 82.0; XBP1 UPR activ: inactive

Results for COc1cc(/C=N/NC(N)=O)cc(Br)c1OCc1ccc(C)cc1 ?
TbMetRS inhib: inactive; V-ATPase pHluor: inactive; UPR CHOP act: inactive; CHOP inhibitor: 82; XBP1 UPR activ: inactive

Results for Nc1ccc(C(=O)OCCc2ccccc2)cc1 ?
TbMetRS inhib: inactive; V-ATPase pHluor: inactive; UPR CHOP act: inactive; XBP1 UPR activ: inactive

What do the screens show for `Cc1ccc(NC(=O)c2ccc(-c3nn(C)c(=O)c4ccccc34)cc2)c(C)c1`?
TbMetRS inhib: inactive; V-ATPase pHluor: inactive; UPR CHOP act: inactive; CHOP inhibitor: inactive; XBP1 UPR activ: inactive

What do the screens show for `O=C(Nc1cccc(C(F)(F)F)c1)N1CCC(c2nc(-c3ccc(F)cc3)no2)CC1`?
TbMetRS inhib: inactive; V-ATPase pHluor: inactive; UPR CHOP act: inactive; CHOP inhibitor: 90.9; XBP1 UPR activ: inactive

Results for O=C(CSc1ccc2nnc(-c3ccc(Cl)cc3)n2n1)N1CCCC1 ?
TbMetRS inhib: inactive; V-ATPase pHluor: 13.9; UPR CHOP act: inactive; XBP1 UPR activ: inactive

How did O=C(Nc1ccc(N2CCOCC2)cc1N1CCOCC1)c1ccc(F)cc1 do in these assays?
TbMetRS inhib: inactive; V-ATPase pHluor: inactive; UPR CHOP act: inactive; XBP1 UPR activ: inactive
